The subject of data set [1] is SARS-CoV-2. Description: Antiviral activity against SARS-Cov2 USA-WA1/2020 infected in African green monkey Vero E6 cells assessed as viral plaque reduction measured after 3 days by plaque reduction neutralization test. Format: functional, organism-based. Conditions: Severe acute respiratory syndrome coronavirus 2, USA-WA1/2020, Vero C1008, 72 h. In general terms: Plaques are areas of infected cells; plaque reduction assays count them against a control.

The nature of data set [2]: Cytotoxicity against HEK293T/17 cells by MTT assay. Type of data set: toxicity, cell-based. As to conditions: human. The method, boiled down:
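MTT viability assay in 293T cells. CC50 is derived from cytotoxicity curves of compound concentration versus viability.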
On the technique in general: Formazan colour is commonly taken as a measure of viable cells.

The subject of data set [3] is SARS-CoV-2. Description: Antiviral activity against SARS-Cov2 Delta infected in African green monkey Vero E6 cells assessed as viral plaque reduction measured after 3 days by plaque reduction neutralization test. Type of data set: functional, organism-based. Conditions: Severe acute respiratory syndrome coronavirus 2, Delta, Vero C1008, 72 h.
Data set [4] has as its system SARS-CoV-2. Description: Antiviral activity against SARS-Cov2 Beta infected in African green monkey Vero E6 cells assessed as viral plaque reduction measured after 3 days by plaque reduction neutralization test. Format: functional, organism-based. As to conditions: Severe acute respiratory syndrome coronavirus 2, Beta, Vero C1008, 72 h.
Data set [5] concerns the target T1, Replicase polyprotein 1ab (Severe acute respiratory syndrome coronavirus 2, UniProt P0DTD1). The data set is described as follows: Inhibition of His/SUMO tagged SARS-CoV2 main protease expressed in Escherichia coli BL21 (DE3) cells using Dabcyl-KTSAVLQSGFRKME-Edans as substrate preincubated for 30 mins followed by substrate addition and measured after 30 mins by fluorescence plate reader analysis.

Data set [6] has as its target T1, Replicase polyprotein 1ab. Description: Inhibition of eGFP fused SARS-CoV2 main protease transfected in HEK293T/17 cells incubated for 72 hrs by fluorescence based flow cytometry analysis. Type of data set: cell-based. (In general: In flow cytometry, cells or beads pass a laser one at a time.)

Consider `C[C@@H](OC(C)(C)C)[C@H](NC(=O)OCc1ccccc1)C(=O)N[C@@H](CC1CC1)C(=O)N[C@H](C=O)C[C@@H]1CCNC1=O`, for which the concentration giving a half-maximal response (EC50) (as a rule, the midpoint of the concentration-response curve) with SARS-CoV-2 [1] turned out to be 1200 nM; in the data set on SARS-CoV-2 [3] it was 1100 nM; in the data set on SARS-CoV-2 [4], 1800 nM. Besides, the CC50 (commonly the concentration at which the toxic effect on the cells reaches its halfway point) in data set [2] (HEK293T/17 cells) is above 200000 nM.
With `CC(C)[C@H](NC(=O)OCc1ccccc1)C(=O)N[C@@H](Cc1cccs1)C(=O)N[C@H](C=O)C[C@@H]1CCNC1=O`, the IC50 result in data set [5] is “Nd(Insoluble)”. Also, in data set [6], the half-maximal effective concentration (EC50) entry is “Nd(Insoluble)”.
`CC(C)(C)C[C@H](NC(=O)[C@@H](NC(=O)OCc1ccccc1)C(C)(C)C)C(=O)N[C@H](C=O)C[C@@H]1CCNC1=O`: the 50% effective concentration (EC50) is above 5000 nM in the data set on SARS-CoV-2 [1], 5000 nM with SARS-CoV-2 [3] and 710 nM in the data set on SARS-CoV-2 [4]. Further, the CC50 in data set [2] (HEK293T/17 cells) was above 200000 nM.
Regarding `C[C@@H](OC(C)(C)C)[C@H](NC(=O)OCc1cccc(Cl)c1)C(=O)N[C@@H](CC1CCCCC1)C(=O)N[C@H](C=O)C[C@@H]1CCNC1=O`, the EC50 stood at 2200 nM in the data set on SARS-CoV-2 [1], 870 nM with SARS-CoV-2 [3] and 1600 nM with SARS-CoV-2 [4]. Also, the CC50 in data set [2] (hek293t/17) stood at 130000 nM.
`CC(C)[C@H](NC(=O)OCc1cccc(Cl)c1)C(=O)N[C@@H](CC1CCCCC1)C(=O)N[C@H](C=O)C[C@@H]1CCNC1=O`: the EC50 in the data set on SARS-CoV-2 [1] was above 5000 nM; in the data set with SARS-CoV-2 [3], 3200 nM; in the data set on SARS-CoV-2 [4], above 5000 nM. The CC50 in data set [2] (hek293t/17) amounted to 114000 nM.
In data set [2] (hek293t/17), `CC(OC(C)(C)C)[C@H](NC(=O)OCc1ccccc1)C(=O)N[C@@H](CC1CCCCC1)C(=O)N[C@H](C=O)C[C@@H]1CCNC1=O` (single isomer, unassigned) displayed a CC50 of 109000 nM.
`CC(C)C[C@H](NC(=O)[C@@H](NC(=O)OCc1cccc(Cl)c1)[C@@H](C)OC(C)(C)C)C(=O)N[C@H](C=O)C[C@@H]1CCNC1=O`: the figures for the EC50 with SARS-CoV-2 [1], with SARS-CoV-2 [3] and in the data set on SARS-CoV-2 [4] were 1900 nM, 1600 nM and 650 nM, respectively. Also, the midpoint of cytotoxicity in data set [2] (hek293t/17), the CC50, lay at 183000 nM.
On to `C[C@@H](OC(C)(C)C)[C@H](NC(=O)OCc1ccccc1)C(=O)N[C@@H](CC(C)(C)C)C(=O)N[C@H](C=O)C[C@@H]1CCNC1=O`, for which the EC50 with SARS-CoV-2 [1] amounted to 1200 nM; with SARS-CoV-2 [3] it was 580 nM; with SARS-CoV-2 [4], 1200 nM. The compound also yielded a cytotoxic concentration (CC50) in data set [2] (HEK293T/17 cells) above 200000 nM.

Source of the values: ChEMBL document CHEMBL5113464, “A multi-pronged evaluation of aldehyde-based tripeptidyl main protease inhibitors as SARS-CoV-2 antivirals” (Eur J Med Chem, 2022).
